According to ChEMBL document CHEMBL3525906, “A comprehensive assessment of repaglinide metabolic pathways: impact of choice of in vitro system and relative enzyme contribution to in vitro clearance” (Drug Metab Dispos, 2012):

How the values were obtained:
[1] = species on record: Homo sapiens; assay: Ratio of AUC in human patient at 0.25 mg to AUC in human patient at 0.25 mg co-treated with cyclosporine; format: ADME, organism-based; conditions: in vivo
[2] = species on record: Homo sapiens; assay: Drug metabolism in human patient assessed as fold change in metabolite M2/M1 AUC ratio at 0.25 mg co-treated with telithromycin and montelukast relative to telithromycin and montelukast non-treated patient; format: ADME, organism-based; conditions: in vivo
[3] = species on record: Homo sapiens; assay: Ratio of AUC in variable SLCO1B1 genotype human patient at 0.25 mg to AUC in variable SLCO1B1 genotype human patient at 0.25 mg co-treated with gemfibrozil; format: ADME, organism-based; conditions: in vivo
[4] = species on record: Homo sapiens; assay: Ratio of AUC in human patient at 0.25 mg to AUC in human patient at 0.25 mg co-treated with trimethoprim; format: ADME, organism-based; conditions: in vivo
[5] = tested on: Hepatocyte; assay: Unbound intrinsic clearance in human hepatocytes assessed as glucuronide formation measured per 10^6 cells at 0.5 to 150 uM by LC-MS/MS method; format: ADME, cell-based
[6] = Unbound intrinsic clearance in human hepatic S9 fraction assessed as 3'-hydroxy repaglinide formation measured per mg of protein at 0.5 to 150 uM by LC-MS/MS method; format: ADME, tissue-based, Liver; conditions: s9, 150 µM
[7] = Unbound intrinsic clearance in human hepatic S9 fraction assessed as glucuronide formation measured per mg of protein at 0.5 to 150 uM by LC-MS/MS method; format: ADME, tissue-based, Liver; conditions: s9, 150 µM
[8] = species on record: Homo sapiens; assay: Drug metabolism in human patient assessed as fold change in metabolite M2/M1 AUC ratio at 0.25 mg co-treated with gemfibrozil on various time intervals relative to gemfibrozil non-treated patient; format: ADME, organism-based; conditions: in vivo
[9] = Unbound intrinsic clearance in human hepatic S9 fraction assessed as 2-despiperidyl-2-amino repaglinide formation measured per mg of protein at 0.5 to 150 uM by LC-MS/MS method; format: ADME, tissue-based, Liver; conditions: s9, 150 µM
[10] = species on record: Homo sapiens; assay: Ratio of AUC in human patient at 0.25 mg to AUC in human patient at 0.25 mg co-treated with gemfibrozil on various time intervals; format: ADME, organism-based; conditions: in vivo
[11] = tested on: Hepatocyte; assay: Drug metabolism in human hepatocytes assessed as 2-despiperidyl-2-(5-carboxypentylamine) repaglinide formation measured per 10^6 cells at 0.5 to 150 uM by LC-MS/MS method; format: ADME, cell-based
[12] = tested on: Hepatocyte; assay: Unbound intrinsic clearance in human hepatocytes assessed as 3'-hydroxy repaglinide formation measured per 10^6 cells at 0.5 to 150 uM by LC-MS/MS method; format: ADME, cell-based
[13] = target: T1, Cytochrome P450 3A4 (Homo sapiens, UniProt P08684); assay: Fraction metabolism via CYP3A4 in human liver microsomes; format: ADME
T1 sequence (P08684 whole entry): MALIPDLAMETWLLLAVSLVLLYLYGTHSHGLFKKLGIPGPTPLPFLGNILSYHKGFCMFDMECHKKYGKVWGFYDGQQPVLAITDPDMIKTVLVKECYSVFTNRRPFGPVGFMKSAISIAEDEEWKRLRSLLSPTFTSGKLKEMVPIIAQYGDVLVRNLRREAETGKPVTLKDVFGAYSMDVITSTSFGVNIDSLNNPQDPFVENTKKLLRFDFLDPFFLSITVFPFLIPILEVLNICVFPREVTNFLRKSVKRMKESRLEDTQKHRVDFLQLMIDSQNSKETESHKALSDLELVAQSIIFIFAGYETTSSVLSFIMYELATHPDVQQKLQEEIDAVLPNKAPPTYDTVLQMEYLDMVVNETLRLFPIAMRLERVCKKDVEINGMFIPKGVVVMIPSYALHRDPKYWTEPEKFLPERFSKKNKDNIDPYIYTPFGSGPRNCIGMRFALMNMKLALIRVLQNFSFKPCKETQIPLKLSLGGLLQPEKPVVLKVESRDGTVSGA

[14] = Drug metabolism in human hepatic S9 fraction assessed as 2-despiperidyl-2-(5-carboxypentylamine) repaglinide formation by LC-MS/MS method; format: ADME, Liver
[15] = Fraction metabolism via UGT in human hepatic S9 fraction; format: ADME, Liver
[16] = Drug metabolism in human hepatic S9 fraction assessed as 2-despiperidyl-2-(5-carboxypentylamine) repaglinide formation measured per mg of protein at 0.5 to 150 uM by LC-MS/MS method; format: ADME, Liver; conditions: s9, 150 µM
[17] = tested on: Liver microsome; assay: Drug metabolism in human liver microsomes assessed as 2-despiperidyl-2-amino repaglinide formation measured per mg of protein at 0.5 to 150 uM by LC-MS/MS method; format: ADME
[18] = tested on: Liver microsome; assay: Drug metabolism in human liver microsomes assessed as glucuronide formation by LC-MS/MS method; format: ADME
[19] = Fraction metabolism via UGT in human hepatocytes; format: ADME, cell-based, Hepatocyte
[20] = species on record: Homo sapiens; assay: Ratio of AUC in variable OATP1B1 genotype human patient at 0.25 mg to AUC in ariable OATP1B1 genotype human patient at 0.25 mg co-treated with gemfibrozil on various time intervals; format: ADME, organism-based; conditions: in vivo
[21] = tested on: Hepatocyte; assay: Unbound intrinsic clearance in human hepatocytes assessed as 2-despiperidyl-2-amino repaglinide formation measured per 10^6 cells at 0.5 to 150 uM by LC-MS/MS method; format: ADME, cell-based
[22] = target: T1, Cytochrome P450 3A4; assay: Unbound intrinsic clearance in human recombinant CYP3A4 expressed in insect cells assessed as enzyme-mediated 3'-hydroxy repaglinide formation per nanomole of protein at 0.5 to 150 uM by LC-MS/MS method; format: ADME
[23] = tested on: Liver microsome; assay: Drug metabolism in human liver microsomes assessed as 3'-hydroxy repaglinide formation measured per mg of protein at 0.5 to 150 uM by LC-MS/MS method; format: ADME
[24] = tested on: Hepatocyte; assay: Drug metabolism in human hepatocytes assessed as 3'-hydroxy repaglinide formation measured per 10^6 cells at 0.5 to 150 uM by LC-MS/MS method; format: ADME, cell-based
[25] = Drug metabolism in human hepatocytes assessed as 2-despiperidyl-2-(5-carboxypentylamine) repaglinide formation by LC-MS/MS method; format: ADME, cell-based, Hepatocyte
[26] = tested on: Liver microsome; assay: Unbound intrinsic clearance in human liver microsomes assessed as 2-despiperidyl-2-(5-carboxypentylamine) repaglinide formation measured per mg of protein at 0.5 to 150 uM by LC-MS/MS method; format: ADME
Procedure, shortened: (§1)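 Pooled HLM, 0.3 mg/ml, in 0.1 M phosphate pH 7.4 with 10 mM MgCl2 and NADPH regenerating system. Repaglinide at 8 levels, 0.5-150 μM; 37°C, 10 min. Metabolites by LC-MS/MS against authentic standards; fu_inc 0.85. Duplicates on three occasions.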

[27] = species on record: Homo sapiens; assay: Ratio of AUC in human patient at 0.25 mg to AUC in human patient at 0.25 mg co-treated with telithromycin; format: ADME, organism-based; conditions: in vivo
[28] = Drug metabolism in human hepatic S9 fraction assessed as 2-despiperidyl-2-amino repaglinide formation measured per mg of protein at 0.5 to 150 uM by LC-MS/MS method; format: ADME, Liver; conditions: s9, 150 µM
[29] = target: Cytochrome P450 3A5 (Homo sapiens, UniProt P20815); assay: Activity of human recombinant CYP3A5 expressed in insect cells assessed as enzyme-mediated 3'-hydroxy repaglinide formation by LC-MS/MS method; format: ADME
Sequence of Cytochrome P450 3A5 (P20815 whole entry): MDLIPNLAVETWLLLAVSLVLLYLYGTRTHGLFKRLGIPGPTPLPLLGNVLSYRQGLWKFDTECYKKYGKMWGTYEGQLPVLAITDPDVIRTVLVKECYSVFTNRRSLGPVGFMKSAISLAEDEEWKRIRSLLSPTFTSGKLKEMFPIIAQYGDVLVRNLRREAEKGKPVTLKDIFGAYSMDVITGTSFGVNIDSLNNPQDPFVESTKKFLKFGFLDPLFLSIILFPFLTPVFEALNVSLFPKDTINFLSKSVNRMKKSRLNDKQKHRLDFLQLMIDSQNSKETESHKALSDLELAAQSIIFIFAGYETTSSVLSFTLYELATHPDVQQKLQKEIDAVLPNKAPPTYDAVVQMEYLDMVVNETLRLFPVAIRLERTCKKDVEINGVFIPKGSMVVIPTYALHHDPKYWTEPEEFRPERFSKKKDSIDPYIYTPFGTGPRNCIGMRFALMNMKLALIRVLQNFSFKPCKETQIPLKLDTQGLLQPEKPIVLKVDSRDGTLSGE
Procedure, shortened: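 Recombinant P450 (CYP2C8 50, CYP3A4 30, CYP3A5 100; units not given) incubated 10 min at 37°C with repaglinide (8 concentrations, 0.5–150 μM) in 0.1 M phosphate pH 7.4, 10 mM MgCl2, NADPH-regenerating system (1 mM NADP+, isocitrate/isocitrate dehydrogenase). Quenched with ice-cold methanol plus indomethacin internal standard. M1, M2, M4 quantified by LC-MS/MS against authentic standards. Michaelis-Menten fit; mean ± SD, n=3.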

[30] = target: T1, Cytochrome P450 3A4; assay: Unbound intrinsic clearance in human recombinant CYP3A4 expressed in insect cells assessed as enzyme-mediated 2-despiperidyl-2-amino repaglinide formation per nanomole of protein at 0.5 to 150 uM by LC-MS/MS method; format: ADME
[31] = species on record: Homo sapiens; assay: Drug metabolism in human patient assessed as fold change in metabolite M2/M1 AUC ratio at 0.25 mg co-treated with montelukast relative to montelukast non-treated patient; format: ADME, organism-based; conditions: in vivo
[32] = tested on: Liver microsome; assay: Unbound intrinsic clearance in human liver microsomes assessed as 3'-hydroxy repaglinide formation measured per mg of protein at 0.5 to 150 uM by LC-MS/MS method; format: ADME; procedure, shortened: as §1
[33] = Drug metabolism in human hepatocytes assessed as 2-despiperidyl-2-amino repaglinide formation by LC-MS/MS method; format: ADME, cell-based, Hepatocyte

Ratio [1]: 2.4
fold change (FC) [2]: 4.3
Ratio [3]: 7.3
Ratio [4]: 1.6
CL free [5]: 0.13 uL/min/10^6cells
CL free [6]: 2.7 µL/min/mg
CL free [7]: 1.8 µL/min/mg
fold change (FC) [8]: 0.39
CL free [9]: 0.76 µL/min/mg
Ratio [10]: 5
Vmax [11]: 80 pmol/min/10^6cells
CL free [12]: 2.4 uL/min/10^6cells
Fm [13]: 0.2
Km [14]: 47 µM
Fm [15]: 0.2
Vmax [16]: 94 pmol/min/mg
Vmax [17]: 170 pmol/min/mg
Km [18]: 37 µM
Fm [19]: 0.02
Ratio [20]: 1
CL free [21]: 0.75 uL/min/10^6cells
CL free [22]: 2 µL/min/nmol
Vmax [23]: 130 pmol/min/mg
Vmax [24]: 28 pmol/min/10^6cells
Km [25]: 28 µM
CL free [26]: 1.4 µL/min/mg
Ratio [27]: 1.8
Vmax [28]: 24 pmol/min/mg
Km [29]: ≥ 150 µM
CL free [30]: 120 µL/min/nmol
fold change (FC) [31]: 1.1
CL free [32]: 18 µL/min/mg
Km [33]: 58 µM
Compound: CCOc1cc(CC(=O)N[C@@H](CC(C)C)c2ccccc2N2CCCCC2)ccc1C(=O)O [REPAGLINIDE]
